Source: ChEMBL document CHEMBL1145030, “Novel pyrazolo[3,4-d]pyrimidine-based inhibitors of Staphlococcus aureus DNA polymerase III: design, synthesis, and biological evaluation” (J Med Chem, 2003)
≈ marks a conversion by molar mass, not a printed value. Calls of active or inactive are those of the source. The calls are words filed in the database; no cut-off is given here.

What was measured:
[1] = system: Nucleic Acid; experiment: Inhibitory activity against DNA polymerase III (DNA pol III) of Staphylococcus aureus at a concentration of 500 uM; NA means Inactive; type: nucleic-acid assay
Method in brief: (§1)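 S. aureus pol III was PCR-cloned into pET15, expressed in BL21 (1 mM IPTG), and purified on HiTrapQ then HiTrap Blue. Enzyme-started, it ran 30 min at 30 °C and was stopped with cold TCA/NaPPi. Incorporation was read by filter capture and scintillation counting.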

[2] = system: Nucleic Acid; experiment: Inhibitory activity against DNA polymerase III (DNA pol III) of Staphylococcus aureus; type: nucleic-acid assay; method in brief: as §1
[3] = system: Nucleic Acid; experiment: Inhibitory activity against DNA polymerase III (DNA pol III) of Staphylococcus aureus at a concentration of 500 uM; type: nucleic-acid assay; method in brief: as §1
[4] = system: Enterococcus faecium; experiment: Antibacterial activity against Enterococcus faecium; type: functional
Method in brief: (§2)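 Broth microdilution MIC against B. subtilis F2, E. faecium RLA-1, S. aureus MB2865 and S. pneumoniae MCL5350. Compounds were DMSO stocks, serially 2-fold diluted from 100 μM final, at 5% final DMSO, with a DMSO vehicle control. Wells were inoculated from cultures diluted in PBS and incubated overnight at 37 °C. MIC was scored visually as the lowest concentration preventing growth.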

[5] = system: Staphylococcus aureus; experiment: Antibacterial activity against Staphylococcus aureus; type: functional; method in brief: as §2
[6] = system: Streptococcus pneumoniae; experiment: Antibacterial activity against Streptococcus pneumoniae; type: functional; method in brief: as §2
[7] = system: Bacillus subtilis; experiment: Antibacterial activity against Bacillus subtilis; type: functional; method in brief: as §2

SMILES: Cc1ccc(CNc2nc(O)c3c[nH]nc3n2)c(C)c1
- inhibition [1]: 12%

SMILES: Cc1ccc(Nc2nc(O)c3c[nH]nc3n2)cc1Cl
- IC50 [2]: 214 µM
- inhibition [3]: 62%
- MIC [4]: 28 µg/mL (≈ 102 µM)
- MIC [5]: 14 µg/mL (≈ 50.8 µM)
- MIC [6]: 14 µg/mL (≈ 50.8 µM)
- MIC [7]: 7 µg/mL (≈ 25.4 µM)

SMILES: Cc1ccc(Nc2nc(O)c3c[nH]nc3n2)cc1Br
- IC50 [2]: 129 µM
- inhibition [3]: 69%
- MIC [4]: 16 µg/mL (≈ 50 µM)
- MIC [5]: 8 µg/mL (≈ 25 µM)
- MIC [6]: 8 µg/mL (≈ 25 µM)
- MIC [7]: 8 µg/mL (≈ 25 µM)

SMILES: CCc1cc(Nc2nc(O)c3c[nH]nc3n2)ccc1C
- IC50 [2]: 68 µM
- inhibition [3]: 88%
- MIC [4]: 13 µg/mL (≈ 48.3 µM)
- MIC [5]: 27 µg/mL (≈ 100 µM)
- MIC [6]: 13 µg/mL (≈ 48.3 µM)
- MIC [7]: 7 µg/mL (≈ 26 µM)

SMILES: Cc1ccc(Nc2nc(O)c3c[nH]nc3n2)cc1I
- IC50 [2]: 71 µM
- inhibition [3]: 86%
- MIC [4]: 18 µg/mL (≈ 49 µM)
- MIC [5]: 9 µg/mL (≈ 24.5 µM)
- MIC [6]: 9 µg/mL (≈ 24.5 µM)
- MIC [7]: 9 µg/mL (≈ 24.5 µM)

SMILES: Oc1[nH]c(NCc2ccccc2)nc2nncc1-2
- inhibition [3]: 32%

SMILES: Oc1[nH]c(NCc2ccc(Br)cc2)nc2nncc1-2
- inhibition [3]: 23%

SMILES: Oc1[nH]c(NCc2ccc(F)c(Cl)c2)nc2nncc1-2
- inhibition [3]: 24%

SMILES: Oc1[nH]c(NCc2ccc(Cl)c(Cl)c2)nc2nncc1-2
- IC50 [2]: 108 µM
- inhibition [3]: 58%

SMILES: Cc1ccc(Nc2nc(O)c3c[nH]nc3n2)cc1C
- inhibition [3]: 36%
- MIC [6]: 26 µg/mL (≈ 102 µM)
- MIC [7]: 13 µg/mL (≈ 50.9 µM)

SMILES: Oc1[nH]c(NCc2cccc(C(F)(F)F)c2)nc2nncc1-2
- NA [1]: inactive

SMILES: COc1cccc(CNc2nc(O)c3c[nH]nc3n2)c1
- NA [1]: inactive

SMILES: CC(C)c1ccc(CNc2nc(O)c3c[nH]nc3n2)cc1
- NA [1]: inactive

SMILES: Oc1[nH]c(NCc2ccccc2Cl)nc2nncc1-2
- NA [1]: inactive

SMILES: COc1ccc(CNc2nc(O)c3c[nH]nc3n2)cc1
- inhibition [3]: 10%
